In the RNAGym collection of RNA variant scans (doi:10.1126/science.aae0568):
Fewer inactive variants are shown than the library holds.

B1: tRNA (parent)
chain: GUUCCGUUGGCGUAAUGGUAACGCGUCUCCCUCCUAAGGAGAAGACUGCGGGUUCGAGUCCCGUACGGAACG

Variants of: B1
Test: yeast fitness relative to wild type (ratio to wild type); higher = fitter; tRNA-Arg(CCU), competitive growth, 37 C, YPD
Procedure, shortened: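 Amplicons of the tRNA-Arg(CCU) gene were sequenced, 100-nucleotide paired-end, from the start population and from each end population of a pooled yeast competition. The competition, in six parallel replicates, lasted 24 hours in YPD at 37°C. Fitness relative to wild type was calculated from changes in genotype frequencies. Genotypes had to have ≥ 100 starting reads, and estimates < 0.5 were set to 0.5.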

**Q.** With GUUCGGUUGGCGUAAUGGUAACGCGUUUCCCUCCUAAGGAGAAGACUGCGAGUUCGAGUGCCGUACGGAGCG [C5G C27U G51A C60G A70G] as the variant, how does the yeast fitness read?
**A.** ≤ 0.5

**Q.** Which yeast fitness does the source give for GUUCGGUUGGCGUAAUGGUAACGCGUUUCCCUCCUUAGGAGAAGACUGCGGGUUCGAGUGCCGUACGGAACG [C5G C27U A36U C60G] here?
**A.** ≤ 0.5

**Q.** With GUUCGGUUGGCGUAAUGGUAACGUGUCUCCCUUUUAAGGAGAAAACUGCGGGUUCGAGUCCGGUACGGAACG [C5G C24U C33U C34U G44A C62G] as the variant, how does the yeast fitness read?
**A.** ≤ 0.5

**Q.** With GUUCGGUUGGCGUAAUGGUAACGGGUCUCCUUCCUAAGGAGAAGACUGCGGGUUCGAGUCACGUACGGAACG [C5G C24G C31U C61A] as the variant, how does the yeast fitness read?
**A.** ≤ 0.5

**Q.** With GUUCGGUUGGCGUAAUGGUAACGCGUGUCCCUCCUAAGGAGAAGACUGCGGGUUCGCGUCCCGUACGGAACG [C5G C27G A57C] as the variant, how does the yeast fitness read?
**A.** ≤ 0.5

**Q.** For GUUCGGUUGGCGUAAUGGUAACGCGUGUCCCUCGUAAGGAGAAGACUGCGGGUUCGAGUCCCGUACGGAACG [C5G C27G C34G], which yeast fitness is on record?
**A.** ≤ 0.5

**Q.** Which yeast fitness does the source give for GUUCGGUUGGCGUAAUGGUAACGCGUGUCUCUCCUAAGGAGAAGACUGCGCGUUAGAGUCCCGUACGGAACG [C5G C27G C30U G51C C55A] here?
**A.** ≤ 0.5

**Q.** For GUUCGGUUGGCGUAAUGGUAACGCGUUUCCCUCCUAAGGAGAAGACUGCGGGUUCGAGUCCCGUACAGAACG [C5G C27U G67A], which yeast fitness is on record?
**A.** 0.524

**Q.** Which yeast fitness does the source give for GUUCGGUUGGCGUAAUGGUAACGGGUCUCCCUCCUAAGGAGAAGCCUGCGGGUUCGAGUCCCGUACGGAUCG [C5G C24G A45C A70U] here?
**A.** ≤ 0.5

**Q.** Which yeast fitness does the source give for GUUCGGUUGGCGUAAUGGUAAAGCGUCUCCCUCCUAAGGAGAAGACUGCGGGUUCGAGUCCCGUACGGAACG [C5G C22A] here?
**A.** 0.766

**Q.** Which yeast fitness does the source give for GUUCGGUUGGCGUAAUGGUAAGGCGUCUCCCUCCUAAGGAGAAGACUGCGGGUUCGAGUCCCGUACGGAACG [C5G C22G] here?
**A.** 0.652

**Q.** With GUUCGGUUGGCGUAAUGGUAAUGCGUCUCCCUCCUAAGGAGAAGACUGCGGGUUCGAGUCCCGUACGGAACG [C5G C22U] as the variant, how does the yeast fitness read?
**A.** 0.72

**Q.** Which yeast fitness does the source give for GUUCGGUUGGCGUAAUGGUAACGCGUUUCCCUCCUAAGGAGAUGACUGCGGGUUCGAGUCCCGUACGGAACG [C5G C27U A43U] here?
**A.** 0.54

**Q.** For GUUCGGUUGGCGUAAUGGUAACGCGUUUCCCUCCUAAGGACAAGACUGCGGGCUCGAGUCCCGUACGGAACG [C5G C27U G41C U53C], which yeast fitness is on record?
**A.** ≤ 0.5

**Q.** For GUUCGGUUGGCGUAAUGGUAACGCGUCUACCUCCUAAGGAGAAGACUACGGGUUCGAGUCCCGUACGGAACG [C5G C29A G48A], which yeast fitness is on record?
**A.** ≤ 0.5

**Q.** Which yeast fitness does the source give for GUUCGGUUGGCGUAAUGGUAAGGCGUCACCGUCCUAAGGAGAAGACUGCGGGUUAGAGUCCCGUACGCAACG [C5G C22G U28A C31G C55A G68C] here?
**A.** 0.551

**Q.** Which yeast fitness does the source give for GUUCGGUUGGCGUAAUGGUAACGCGUGUCCCUCCUAAGGAGAAGACUGCGGGUUCGAGUCCCGUCCGGACCG [C5G C27G A65C A70C] here?
**A.** 0.552

**Q.** For GUUCGGUUGGCGUAAUGGUAACGGGUCUCGUUCCAUAGGAGAAAACUGCGGGUUCGAGUCCCGUACGGAACG [C5G C24G C30G C31U U35A A36U G44A], which yeast fitness is on record?
**A.** 0.832

**Q.** With GUUCGGUUGGCGUAAUGGUAACGUGUCUCCAUCCUAAGGAGAAGACUGCGGGUUCGAGUCCCGUACGGAACG [C5G C24U C31A] as the variant, how does the yeast fitness read?
**A.** ≤ 0.5

**Q.** For GUUCGGUUGGCGUAAUGGUAAGGCGUCUCCCUCCUAAGGAGAAGACUGCGGGUUGGAGUCCCCUACGGAACG [C5G C22G C55G G63C], which yeast fitness is on record?
**A.** 0.679

**Q.** For GUUCGGUUGGCGUAAUGGUAACGCGUUUCCCUCUUAAGGAGAAGACUGCGGGUUCCAGUCCCGUACGGAACG [C5G C27U C34U G56C], which yeast fitness is on record?
**A.** 0.646

**Q.** Which yeast fitness does the source give for GUUCGGUUGGCGUAAUGGUAACGCGUGUCCCUCCUAAGGAGAAGACUGCGGGUUCGAGUCCCGUACGGAACG [C5G C27G] here?
**A.** 0.81

**Q.** Which yeast fitness does the source give for GUUCGGUUGGCGUAAUGGUAACGGGUCUCCCUCCUAAGGACAAGACUGCGGGUUCGAGUCCCGUACGGAACG [C5G C24G G41C] here?
**A.** ≤ 0.5

**Q.** For GUUCGGUUGGCGUAAUGGUAACGUGUCUCCCUUCUAAGGAGAAGAAUGCGGGUUCGAGUCCCGUACGGAACG [C5G C24U C33U C46A], which yeast fitness is on record?
**A.** ≤ 0.5

**Q.** With GUUCGGUUGGCGUAAUGGUAACGCGUGUCCCUCCUAACGAGAAGACUGCGGGUUCCAGUCCCGUACGGAACG [C5G C27G G38C G56C] as the variant, how does the yeast fitness read?
**A.** ≤ 0.5

**Q.** With GUUCGGUUGGCGUAAUGGUAACGCGUGUCCCUCCUAAGGAGAAGACUGCGGGUUCGAGUCUCGUACGGAACG [C5G C27G C61U] as the variant, how does the yeast fitness read?
**A.** ≤ 0.5

**Q.** Which yeast fitness does the source give for GUUCGGUUGGCGUAAUGGUAAAGCGUCUCCCUCCUAAGGAGAAGACUGCGGGUUCGAGUCCCGUACGGCACG [C5G C22A A69C] here?
**A.** 0.603

**Q.** For GUUCGGUUGGCGUAAUGGUAACGUGUCUCCCUCCUAAGGAGAAGACUGCGGGUUCGAGUCACGUACGGACCG [C5G C24U C61A A70C], which yeast fitness is on record?
**A.** ≤ 0.5

**Q.** For GUUCGGUUGGCGUAAUGGUAACGCGUAUCCAUCCUAAGGAGCAGACUGCGGGUUCGAGUCCCGUACGGAACG [C5G C27A C31A A42C], which yeast fitness is on record?
**A.** ≤ 0.5

**Q.** With GUUCGGUUGGCGUAAUGGUAACGCGUUUCCCUCCUAAGGAGAAGACUGCGGGUUCGAGUCCCGUAUGGAACG [C5G C27U C66U] as the variant, how does the yeast fitness read?
**A.** 0.654

**Q.** For GUUCGGUUGGCGUAAUGGUAAUGCGUCUCCCUCCUGAGGAGAAGACUGCGGGUUCGAGUCCCGUCCGGAACG [C5G C22U A36G A65C], which yeast fitness is on record?
**A.** ≤ 0.5

**Q.** With GUUCGGUUGGCGUAAUGGUAAUGCGUCUCCCUCCUAAGGAGAAGACUGCUGGUUCGAGUCCCGUACGGAACG [C5G C22U G50U] as the variant, how does the yeast fitness read?
**A.** 0.563

**Q.** With GUUCGGUUGGCGUAAUGGUAACGUGUCUCCCUCCUCAGGAGAAGACUGAGGGUUCGAGUCCCGUACGGAACG [C5G C24U A36C C49A] as the variant, how does the yeast fitness read?
**A.** 0.577

**Q.** For GUUCGGUUGGCGUAAUGGUAACGCGUGUCCCUCCUAAGGAGAACACUGCGGGUUCGAGACCCGUACGGAACG [C5G C27G G44C U59A], which yeast fitness is on record?
**A.** ≤ 0.5

**Q.** With GUUCGGUUGGCGUAAUGGUAAUGCGUUUCCCUCCUGAGGAGAAGACUGCGGGUUCGAGUCCCGUACGGCACG [C5G C22U C27U A36G A69C] as the variant, how does the yeast fitness read?
**A.** ≤ 0.5

**Q.** For GUUCGGUUGGCGUAAUGGUAAAGCGUCUCCCUCCUAAGGAGCAGACUGCGGGUUCGAGUCCCGUACGGAACG [C5G C22A A42C], which yeast fitness is on record?
**A.** ≤ 0.5

**Q.** For GUUCGGUUGGCGUAAUGGUAAUGCGUCUCCCUCCUAAGGAGAAGACUGCGGGUUCGGGUCCCGUACGGAACG [C5G C22U A57G], which yeast fitness is on record?
**A.** ≤ 0.5

**Q.** With GUUCGGUUGGCGUAAUGGUAACGCGUCUACCUCCUAAGGAGAAGACUGCGGGUUCAAGUCCCGUACGGAACG [C5G C29A G56A] as the variant, how does the yeast fitness read?
**A.** 0.615
